Measurements pooled from the literature.
Protocols differ between the studies behind these lines.
Cell line: Jurkat
Read-out: cell growth or viability

| SMILES | assay | setting | quantity | value |
| --- | --- | --- | --- | --- |
| O=C(/C=C/C=C/c1ccc2c(c1)OCO2)N1CCCCC1 | MTT | 48 h | IC50 | > 50 µg/mL |
| C[C@H](O)C(=O)CCCCCCC(=O)Nc1cccc(-c2cn(-c3ccccc3)nn2)c1 | thymidine uptake |  | IC50 | 2.84 µM |
| Cc1cc(=O)n(C)c2cc(N3C(=O)CC[C@H](NS(=O)(=O)CC(C)C)[C@H]3c3ccc(Cl)cc3)ccc12 |  | 7 days | EC50 | 10.5 µM |
| CCCON(Cc1ccc(C(=O)NO)cc1)C(=O)Nc1ccc(N(C)C)cc1 | ATP luminescence | 72 h | IC50 | 5.22 µM |
| CCOC(=O)CCC1=CC2C=CC=CC1C2C1CCCCC1=O (centres unmarked) | flow cytometry |  | IC50 | 0.048 µM |
| CCn1cc(-c2cccc(C(F)(F)F)c2)c2sc(C(=N)NC3CCS(=O)(=O)CC3)cc2c1=O |  | 7 days | EC50 | 3.64 µM |
| O=C1CCCCC1C1C2C=CC=CC1C(CCN1C(=O)c3ccccc3C1=O)=C2 (centres unmarked) | flow cytometry |  | IC50 | 0.026 µM |
| CCCCCCCCCCCCNC(=O)NCCCC[C@H](NS(C)(=O)=O)C(=O)N[C@H](C)C(=O)N[C@@H](CCCNC(=N)N)C(N)=O | MTT | 72 h | EC50 | 25.4 to 40.8 µM |
| N#CCCC1=CC2C=CC=CC1C2C1CCCCC1=O (centres unmarked) | flow cytometry |  | IC50 | 0.075 µM |
| CCCCCCCCCCCCNC(=S)NCCCC[C@H](NS(C)(=O)=O)C(=O)N[C@H](C)C(=O)N[C@@H](CCCNC(=N)N)C(=O)N1CCOCC1 | MTT | 72 h | EC50 | 35.5 to 64.4 µM |
| Cc1cc2c(cc1N1C(=O)c3cccc4c(CCCO)ccc(c34)C1=O)n(C)c(=O)n2C (racemic) | resazurin |  | GI50 | 3.9 µM |
